This is an account of results in ChEMBL document CHEMBL4382220, “Enhancement of the tail hydrophobic interactions within the carbonic anhydrase IX active site via structural extension: Design and synthesis of novel N-substituted isatins-SLC-0111 hybrids as carbonic anhydrase inhibitors and antitumor agents” (Eur J Med Chem, 2019).

SMILES strings stand for the structures.

One assay deals with Carbonic anhydrase 1 (Homo sapiens, UniProt P00915). Put plainly: Inhibition of recombinant human carbonic anhydrase 1 by stopped flow CO2 hydration assay.
Chain of Carbonic anhydrase 1 (P00915 whole entry): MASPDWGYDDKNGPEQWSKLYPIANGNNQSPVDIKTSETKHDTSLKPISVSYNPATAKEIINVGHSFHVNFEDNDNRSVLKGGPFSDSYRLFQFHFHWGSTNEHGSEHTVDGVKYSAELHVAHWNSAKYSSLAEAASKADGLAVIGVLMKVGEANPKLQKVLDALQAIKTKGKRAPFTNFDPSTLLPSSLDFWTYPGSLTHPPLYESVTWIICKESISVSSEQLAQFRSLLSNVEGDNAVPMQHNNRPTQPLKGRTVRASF
Conditions: not given
As to `NS(=O)(=O)c1ccc(NC(=O)Nc2ccc(/N=C3\C(=O)N(Cc4cccc(F)c4)c4ccc(Br)cc43)cc2)cc1`, the Ki turned out to be 4700 nM.

Regarding `CN1C(=O)/C(=N\c2ccc(NC(=O)Nc3ccc(S(N)(=O)=O)cc3)cc2)c2ccccc21`, the Ki is 898 nM.

As for `Cc1ccc(CN2C(=O)/C(=N\c3ccc(NC(=O)Nc4ccc(S(N)(=O)=O)cc4)cc3)c3ccccc32)cc1`, the Ki came out at 6570 nM.

On to `NS(=O)(=O)c1ccc(NC(=O)Nc2ccc(/N=C3\C(=O)N(Cc4cccc(F)c4)c4ccccc43)cc2)cc1`, for which the inhibition constant (Ki) was found to be 2070 nM.

Consider `Cc1ccc(CN2C(=O)/C(=N\c3ccc(NC(=O)Nc4ccc(S(N)(=O)=O)cc4)cc3)c3cc(Br)ccc32)cc1`, for which the Ki was found to be 4640 nM.

`Cc1ccc(CN2C(=O)/C(=N\c3ccc(NC(=O)Nc4ccc(S(N)(=O)=O)cc4)cc3)c3cc(Cl)ccc32)cc1`: the Ki turned out to be 6150 nM.

For the compound `CN1C(=O)/C(=N\c2ccc(NC(=O)Nc3ccc(S(N)(=O)=O)cc3)cc2)c2cc(Cl)ccc21`, the inhibitory constant (Ki) came out at 407 nM.

On to `NS(=O)(=O)c1ccc(NC(=O)Nc2ccc(/N=C3\C(=O)N(Cc4ccccc4)c4ccc(Cl)cc43)cc2)cc1`, for which the Ki is 2500 nM.

Take `CCCN1C(=O)/C(=N\c2ccc(NC(=O)Nc3ccc(S(N)(=O)=O)cc3)cc2)c2cc(Cl)ccc21`: the Ki came to 607 nM.

On to `NS(=O)(=O)c1ccc(NC(=O)Nc2ccc(/N=C3\C(=O)N(Cc4ccccc4)c4ccc(Br)cc43)cc2)cc1`, for which the Ki was 5890 nM.

Turning to `N#Cc1ccc(CN2C(=O)/C(=N\c3ccc(NC(=O)Nc4ccc(S(N)(=O)=O)cc4)cc3)c3ccccc32)cc1`, the Ki stood at 2290 nM.

As to `CN1C(=O)/C(=N\c2ccc(NC(=O)Nc3ccc(S(N)(=O)=O)cc3)cc2)c2cc(Br)ccc21`, the Ki is 1960 nM.

Regarding `N#Cc1ccc(CN2C(=O)/C(=N\c3ccc(NC(=O)Nc4ccc(S(N)(=O)=O)cc4)cc3)c3cc(Cl)ccc32)cc1`, the Ki came to 8290 nM.

In the case of `N#Cc1ccc(CN2C(=O)/C(=N\c3ccc(NC(=O)Nc4ccc(S(N)(=O)=O)cc4)cc3)c3cc(Br)ccc32)cc1`, the inhibition constant (Ki) was determined as 5840 nM.

Consider `NS(=O)(=O)c1ccc(NC(=O)Nc2ccc(/N=C3\C(=O)N(Cc4cccc(F)c4)c4ccc(Cl)cc43)cc2)cc1`, for which the Ki was determined as 5100 nM.

As for `CCCN1C(=O)/C(=N\c2ccc(NC(=O)Nc3ccc(S(N)(=O)=O)cc3)cc2)c2cc(Br)ccc21`, the Ki came to 2960 nM.

With `CCCN1C(=O)/C(=N\c2ccc(NC(=O)Nc3ccc(S(N)(=O)=O)cc3)cc2)c2ccccc21`, the Ki was 939 nM.

On to `NS(=O)(=O)c1ccc(NC(=O)Nc2ccc(/N=C3\C(=O)N(Cc4ccccc4)c4ccccc43)cc2)cc1`, for which the Ki was 641 nM.

The subject of another assay is MDA-MB-231. Put plainly: Induction of apoptosis in human MDA-MB-231 cells assessed as late apoptotic cells after 24 hrs by Annexin V-FITC/propidium iodide staining based flow cytometry (reference value: 0.26%). It counts as functional.
Conditions: not given
`CN1C(=O)/C(=N\c2ccc(NC(=O)Nc3ccc(S(N)(=O)=O)cc3)cc2)c2cc(Cl)ccc21`: the Activity is 11.26%.

Another assay relates to MDA-MB-231. Put plainly: Induction of apoptosis in human MDA-MB-231 cells assessed as necrotic cells after 24 hrs by Annexin V-FITC/propidium iodide staining based flow cytometry (reference value: 0.51%). It counts as functional.
Conditions: not given
As to `CN1C(=O)/C(=N\c2ccc(NC(=O)Nc3ccc(S(N)(=O)=O)cc3)cc2)c2cc(Cl)ccc21`, the Activity is on record as 2.47%.

In another assay the target is Vascular endothelial growth factor receptor 2 (Homo sapiens, UniProt P35968).
Chain of Vascular endothelial growth factor receptor 2 (P35968 whole entry): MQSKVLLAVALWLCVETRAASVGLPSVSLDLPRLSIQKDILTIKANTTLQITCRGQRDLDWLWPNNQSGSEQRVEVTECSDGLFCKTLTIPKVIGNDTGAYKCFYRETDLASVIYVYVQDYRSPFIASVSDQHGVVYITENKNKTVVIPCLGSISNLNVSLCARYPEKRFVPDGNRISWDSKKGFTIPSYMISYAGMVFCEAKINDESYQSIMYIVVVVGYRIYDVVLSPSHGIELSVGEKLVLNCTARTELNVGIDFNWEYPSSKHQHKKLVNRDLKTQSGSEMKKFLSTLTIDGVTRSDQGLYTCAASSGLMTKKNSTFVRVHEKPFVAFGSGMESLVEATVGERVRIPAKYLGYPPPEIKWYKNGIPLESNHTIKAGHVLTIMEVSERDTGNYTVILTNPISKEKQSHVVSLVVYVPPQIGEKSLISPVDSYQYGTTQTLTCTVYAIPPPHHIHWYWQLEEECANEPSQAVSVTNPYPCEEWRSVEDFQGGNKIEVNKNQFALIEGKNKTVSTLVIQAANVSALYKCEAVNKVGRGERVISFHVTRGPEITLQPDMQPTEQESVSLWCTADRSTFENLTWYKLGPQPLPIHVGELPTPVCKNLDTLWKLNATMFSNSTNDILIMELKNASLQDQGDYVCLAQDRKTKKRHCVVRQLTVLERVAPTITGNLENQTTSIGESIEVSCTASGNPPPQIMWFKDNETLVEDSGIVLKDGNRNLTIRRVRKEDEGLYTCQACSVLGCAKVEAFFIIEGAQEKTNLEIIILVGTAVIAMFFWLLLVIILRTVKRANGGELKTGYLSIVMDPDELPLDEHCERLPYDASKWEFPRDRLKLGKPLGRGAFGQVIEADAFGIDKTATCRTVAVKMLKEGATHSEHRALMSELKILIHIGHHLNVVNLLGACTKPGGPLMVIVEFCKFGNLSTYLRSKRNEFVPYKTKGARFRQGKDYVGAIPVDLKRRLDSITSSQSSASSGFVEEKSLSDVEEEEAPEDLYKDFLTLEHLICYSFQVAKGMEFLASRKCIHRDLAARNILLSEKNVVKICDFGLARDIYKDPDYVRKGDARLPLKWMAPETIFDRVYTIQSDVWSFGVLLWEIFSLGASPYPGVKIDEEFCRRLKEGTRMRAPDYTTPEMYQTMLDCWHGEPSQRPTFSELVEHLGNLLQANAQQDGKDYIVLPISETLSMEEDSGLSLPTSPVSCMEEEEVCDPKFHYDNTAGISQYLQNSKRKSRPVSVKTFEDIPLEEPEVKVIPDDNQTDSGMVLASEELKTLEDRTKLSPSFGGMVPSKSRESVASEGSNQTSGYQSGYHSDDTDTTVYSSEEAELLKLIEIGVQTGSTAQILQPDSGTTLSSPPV
Conditions: not given
In turn, `Cc1ccc(CN2C(=O)/C(=N\c3ccc(NC(=O)Nc4ccc(S(N)(=O)=O)cc4)cc3)c3ccccc32)cc1` registered an IC50 of 462 nM.

Compound `CN1C(=O)/C(=N\c2ccc(NC(=O)Nc3ccc(S(N)(=O)=O)cc3)cc2)c2cc(Cl)ccc21` came in with an IC50 of 261 nM.

As to `CCCN1C(=O)/C(=N\c2ccc(NC(=O)Nc3ccc(S(N)(=O)=O)cc3)cc2)c2cc(Cl)ccc21`, inhibition was half-maximal at 384 nM (IC50).

In turn, `N#Cc1ccc(CN2C(=O)/C(=N\c3ccc(NC(=O)Nc4ccc(S(N)(=O)=O)cc4)cc3)c3ccccc32)cc1` gave an IC50 of 207 nM.

Another assay deals with MDA-MB-231. Put plainly: Antiproliferative activity against human MDA-MB-231 cells after 48 hrs under hypoxic condition by MTT assay. The settings on record: MDA-MB-231, 48 h. Format: functional, cell-based. A digest of the protocol:
(§1)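 MCF-7 and MDA-MB-231 cells (ATCC) grown in DMEM with 10% heat-inactivated FBS, 1% L-glutamine (2.5 mM), 10 mM HEPES, 50 μg/mL gentamycin and 100 μM CoCl2 as hypoxia inducer, 37 C, 5% CO2. MTT read-out after 48 h exposure. IC50 is the concentration giving 50% growth inhibition relative to untreated controls, mean ± S.D. of three separate experiments.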
In the case of `Cc1ccc(CN2C(=O)/C(=N\c3ccc(NC(=O)Nc4ccc(S(N)(=O)=O)cc4)cc3)c3ccccc32)cc1`, the IC50 was 48.9 µM.

`CN1C(=O)/C(=N\c2ccc(NC(=O)Nc3ccc(S(N)(=O)=O)cc3)cc2)c2cc(Cl)ccc21` registered an IC50 of 7.43 µM.

Take `CCCN1C(=O)/C(=N\c2ccc(NC(=O)Nc3ccc(S(N)(=O)=O)cc3)cc2)c2cc(Cl)ccc21`: it took 25.6 µM to reach half-maximal inhibition (IC50).

`N#Cc1ccc(CN2C(=O)/C(=N\c3ccc(NC(=O)Nc4ccc(S(N)(=O)=O)cc4)cc3)c3ccccc32)cc1` had an IC50 of 23.2 µM.

Compound `COc1cccc2c1C(=O)c1c(O)c3c(c(O)c1C2=O)C[C@@](O)(C(=O)CO)C[C@@H]3O[C@H]1C[C@H](N)[C@H](O)[C@H](C)O1` [DOXORUBICIN] yielded an IC50 of 8.5 µM.

The test system of another assay is MDA-MB-231. Put plainly: Induction of apoptosis in human MDA-MB-231 cells assessed as early apoptotic cells after 24 hrs by Annexin V-FITC/propidium iodide staining based flow cytometry (reference value: 0.77%). Format: functional.
Conditions: not given
Regarding `CN1C(=O)/C(=N\c2ccc(NC(=O)Nc3ccc(S(N)(=O)=O)cc3)cc2)c2cc(Cl)ccc21`, the Activity came to 7.28%.

The next assay deals with MCF7. Put plainly: Antiproliferative activity against human MCF7 cells after 48 hrs under hypoxic condition by MTT assay. Format: functional, cell-based. As to conditions: MCF7, 48 h. A digest of the protocol: as §1
`Cc1ccc(CN2C(=O)/C(=N\c3ccc(NC(=O)Nc4ccc(S(N)(=O)=O)cc4)cc3)c3ccccc32)cc1`: half-maximal inhibition (IC50) required 11.8 µM.

The compound `CN1C(=O)/C(=N\c2ccc(NC(=O)Nc3ccc(S(N)(=O)=O)cc3)cc2)c2cc(Cl)ccc21` had a half-maximal inhibitory concentration (IC50) of 12.9 µM.

For `CCCN1C(=O)/C(=N\c2ccc(NC(=O)Nc3ccc(S(N)(=O)=O)cc3)cc2)c2cc(Cl)ccc21`, inhibition was half-maximal at 7.36 µM (IC50).

`N#Cc1ccc(CN2C(=O)/C(=N\c3ccc(NC(=O)Nc4ccc(S(N)(=O)=O)cc4)cc3)c3ccccc32)cc1` registered an IC50 of 5.97 µM.

The target in a further assay is Carbonic anhydrase 9 (Homo sapiens, UniProt Q16790).
Conditions: not given
For the compound `NS(=O)(=O)c1ccc(NC(=O)Nc2ccc(/N=C3\C(=O)N(Cc4cccc(F)c4)c4ccc(Br)cc43)cc2)cc1`, the Ki was 61.2 nM.

With `CN1C(=O)/C(=N\c2ccc(NC(=O)Nc3ccc(S(N)(=O)=O)cc3)cc2)c2ccccc21`, affinity was put at a Ki of 25.1 nM.

Regarding `Cc1ccc(CN2C(=O)/C(=N\c3ccc(NC(=O)Nc4ccc(S(N)(=O)=O)cc4)cc3)c3ccccc32)cc1`, the Ki is 4.7 nM.

With `NS(=O)(=O)c1ccc(NC(=O)Nc2ccc(/N=C3\C(=O)N(Cc4cccc(F)c4)c4ccccc43)cc2)cc1`, the Ki is 54.5 nM.

As to `Cc1ccc(CN2C(=O)/C(=N\c3ccc(NC(=O)Nc4ccc(S(N)(=O)=O)cc4)cc3)c3cc(Br)ccc32)cc1`, the affinity corresponds to a Ki of 26.4 nM.

As to `Cc1ccc(CN2C(=O)/C(=N\c3ccc(NC(=O)Nc4ccc(S(N)(=O)=O)cc4)cc3)c3cc(Cl)ccc32)cc1`, the affinity, expressed as Ki, was 43 nM.

`CN1C(=O)/C(=N\c2ccc(NC(=O)Nc3ccc(S(N)(=O)=O)cc3)cc2)c2cc(Cl)ccc21` displayed a Ki of 5.2 nM.

`NS(=O)(=O)c1ccc(NC(=O)Nc2ccc(/N=C3\C(=O)N(Cc4ccccc4)c4ccc(Cl)cc43)cc2)cc1` came in with an inhibitory constant (Ki) of 86.1 nM.

In turn, `CCCN1C(=O)/C(=N\c2ccc(NC(=O)Nc3ccc(S(N)(=O)=O)cc3)cc2)c2cc(Cl)ccc21` displayed an inhibition constant Ki of 8.2 nM.

`NS(=O)(=O)c1ccc(NC(=O)Nc2ccc(/N=C3\C(=O)N(Cc4ccccc4)c4ccc(Br)cc43)cc2)cc1` showed a Ki of 41.2 nM.

In the case of `N#Cc1ccc(CN2C(=O)/C(=N\c3ccc(NC(=O)Nc4ccc(S(N)(=O)=O)cc4)cc3)c3ccccc32)cc1`, the Ki came out at 9.7 nM.

The compound `CN1C(=O)/C(=N\c2ccc(NC(=O)Nc3ccc(S(N)(=O)=O)cc3)cc2)c2cc(Br)ccc21` showed a Ki of 9.2 nM.

As to `N#Cc1ccc(CN2C(=O)/C(=N\c3ccc(NC(=O)Nc4ccc(S(N)(=O)=O)cc4)cc3)c3cc(Cl)ccc32)cc1`, the Ki was determined as 34.7 nM.

`N#Cc1ccc(CN2C(=O)/C(=N\c3ccc(NC(=O)Nc4ccc(S(N)(=O)=O)cc4)cc3)c3cc(Br)ccc32)cc1` displayed a Ki of 36.9 nM.

For `NS(=O)(=O)c1ccc(NC(=O)Nc2ccc(/N=C3\C(=O)N(Cc4cccc(F)c4)c4ccc(Cl)cc43)cc2)cc1`, the Ki was 58.8 nM.

In turn, `CCCN1C(=O)/C(=N\c2ccc(NC(=O)Nc3ccc(S(N)(=O)=O)cc3)cc2)c2cc(Br)ccc21` registered an inhibitory constant (Ki) of 26.7 nM.

As to `CCCN1C(=O)/C(=N\c2ccc(NC(=O)Nc3ccc(S(N)(=O)=O)cc3)cc2)c2ccccc21`, the Ki came to 19.6 nM.

Turning to `NS(=O)(=O)c1ccc(NC(=O)Nc2ccc(/N=C3\C(=O)N(Cc4ccccc4)c4ccccc43)cc2)cc1`, the Ki was 73.2 nM.
